Measurements as given in ChEMBL document CHEMBL4513216, “Probing the Open Global Health Chemical Diversity Library for Multistage-Active Starting Points for Next-Generation Antimalarials” (ACS Infect Dis, 2020).

Assay: Toxicity liver stage against HepG2, at 10uM
Format: cell-based
Set-up: test concentration 10 uM, cell line HepG2-A16-CD81EGFP
Conditions: human, HepG2-A16-CD81EGFP cells; read-out: INHIBITION
How it was run: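 Uninfected HepG2-A16-CD81EGFP cells, 3 × 10^3 per well, 1536-well, plated on prespotted compound at 10 μM final, parasite-free screening media added to match infected plates; puromycin 10 μM positive, DMSO 0.5% negative; run in parallel with 48 h PbLuc assay at 37 °C, 5% CO2; viability by CellTiter-Glo luminescence, normalized to controls.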

| Compound | cytotoxicity at 10 µM [%] |
| --- | --- |
| CC(C)c1noc(CN(C)C(=O)c2ncn[nH]2)n1 | 6.2 |
| Cc1noc(C)c1CCC(=O)NC(C)c1nnc2n1CCC2 (stereo not given) | -3.39 |
| CCOC(=O)N1CCN(C(=O)c2cc(-c3ccc(C)cc3)on2)CC1 | 5.68 |
| Cc1c(C(=O)NC2CCCOC2)nnn1-c1ccccc1 (stereo not given) | -24.5 |
| COc1cccc(OCCc2nnc(NC(C)=O)s2)c1 | 4.84 |
| CCC(CC)C(O)CNC(=O)Cc1c[nH]c2ncccc12 (stereo not given) | 0.476 |
| Cc1nn(C)c2nc(N3CCCC3c3nccs3)sc12 (stereo not given) | -2.87 |
| CN(CCCNC(=O)CN1CCS(=O)(=O)CC1)c1ccccc1 | -4.65 |
| CNS(=O)(=O)c1ccc(C(=O)NCCc2ccccn2)cc1 | -3.81 |
| CC(=O)N1CCCN(C(=O)Cc2ccc3c(c2)OCO3)CC1 | -15.1 |
| CC(C)(C)C(=O)NCC(=O)NCC1CCCS1 (stereo not given) | 3.46 |
| CS(=O)(=O)NC(=O)c1ccn(-c2ccc(Cl)c(Cl)c2)n1 | 6.96 |
| CCN1CCn2c(C)cnc2C12CCN(C(=O)NCC(C)C)CC2 | -1.07 |
| Cc1nc(C)n(C2CCCN(C(=O)CCn3cncn3)C2)n1 (stereo not given) | -4.24 |
| Cc1sc(CN)nc1-c1ccc(Cl)cc1 | -3.07 |
| CN(Cc1ccc(-n2cccn2)cc1)C(=O)CCC(F)(F)F | -3.67 |
| Nc1c(Cl)cnn1C1CCN(Cc2ccccc2)C1 (stereo not given) | 0.648 |
| Cn1cc(N2CC3(CCN(CC4CC4)C3)CC2=O)cn1 (stereo not given) | 1.84 |
| CC(C)C(C)(C#N)NC(=O)Cn1nnc(-c2cc3ccccc3o2)n1 (stereo not given) | 5.76 |
| CC1(C)Cc2c(cnn2-c2ccccc2)C(NC2CCSCC2)C1 (stereo not given) | -186 |
| O=S(=O)(Cc1ccccc1)NCC1CCCN(Cc2cccs2)C1 (stereo not given) | 3.3 |
| COc1ccccc1OCc1nc2cc3c(cc2c(=O)o1)OCCCO3 | 1.37 |
| CC(=O)N1CCCCCC1C1CCN(Cc2nc(C(C)C)no2)CC1 (stereo not given) | 6.27 |
| Cc1nccn1-c1cc(CNC(=O)C(C)(C)C)ccn1 | -11.9 |
| O=C(NCC1CCCO1)c1ccc(S(=O)(=O)NCCc2cn[nH]c2)cc1 (stereo not given) | 5.5 |
| CCOCC(O)CNc1cncc(Br)c1 (stereo not given) | 4.21 |
| COCC(=O)N1CCCC1c1cc(Nc2nnc(C)s2)nc(C)n1 (stereo not given) | -6.15 |
| CN(C)C(=O)CN1CCOCC2(C1)CN(c1ncc(F)cn1)CCO2 (stereo not given) | -6.69 |

| Compound | cytotoxicity at 10 µM [%] |
| --- | --- |
| CCN(C(=O)CCc1ccccc1)C1CC(=O)NC1=O (stereo not given) | -7.32 |
| O=C(NCC1CC1)[C@@H]1CCO[C@@H]2CCN(Cc3ccco3)C[C@H]21 | -4.93 |
| Cc1noc(C)c1CN(C)CCC(=O)N1CCc2sccc2C1 | 0.265 |
| CS(=O)(=O)c1ccc(-c2cnc(C3CCCN3)cn2)cc1 (stereo not given) | -1.71 |
| Cn1ncc2c(=O)[nH]c(CN3CCCC3Cc3ccc(F)cc3)nc21 (stereo not given) | 0.301 |
| Cc1cccc(N2CC3(CCN(Cc4nccn4C)C3)CC2=O)c1 (stereo not given) | -78.6 |
| Cc1[nH]nc(CCC(=O)N2CCCC(OCc3cccnc3)C2)c1C (stereo not given) | -5.07 |
| Cn1cc(CN2CCCC(c3nc(O)cc(-c4cccs4)n3)C2)cn1 (stereo not given) | -5.89 |
| CN(Cc1ccco1)[C@@H]1CN(Cc2ccsc2)C[C@@H]2CCCO[C@@H]21 | 9.59 |
| O=C(c1cccs1)N1CCOCC2(C1)CN(c1cccnc1)C(=O)CO2 (stereo not given) | 3.36 |
| Cn1c(CO[C@H]2CN(S(C)(=O)=O)C[C@H]2F)nc2ccccc21 | -0.714 |
| Cn1cc(CN2C[C@H](N3CCOCC3)[C@@H]3OCCC[C@@H]32)cn1 | 5.02 |
| CCN1CCC2(CC1)CC(Nc1ncccn1)CO2 (stereo not given) | -21.6 |
| CC(C)(C)C(=O)N1CCN(C(=O)Nc2cnn(CC(F)F)c2)CC1 | 9.62 |
| N#Cc1c2n(c3c(=O)[nH]cnc13)CCCCC2 | 5.5 |
| COc1ccc(-c2cnc3n2CCNC32CCN(S(C)(=O)=O)CC2)cc1 | -2.72 |
| CC(C)N(C)S(=O)(=O)N(C)Cc1cnn(C)c1 | 7.2 |
| Cc1cc(C)cc(OCCC(=O)N2CCCC(n3cncn3)C2)c1 (stereo not given) | -3.76 |
| COc1c(CNC(c2ccccc2)c2ccc(F)cc2)c(C)nn1C (stereo not given) | -5.16 |
| Cc1ccccc1C(C)NC(=O)c1ccc(=O)n(C)c1 (stereo not given) | 4.31 |
| Cc1cc(C)cc(NC(=O)Nc2c(O)c3ccccc3oc2=O)c1 | 9.24 |
| CCC(NC(=O)CNC(=O)OC)c1cc(F)ccc1F (stereo not given) | -5.03 |
| c1csc(CN2CC(c3nc(-c4cnccn4)no3)C2)c1 | -8.28 |
| CCN1CCC(NC(=O)CN2CCCCC2Cn2cccn2)CC1 (stereo not given) | -2.71 |
| CCN(CC)C(=O)c1ccc(Cl)c(NC(=O)c2cnc(C)cn2)c1 | -0.273 |
| O=C(Nc1cn[nH]c1)N1CCN(CCSc2ccccc2)CC1 | 4.32 |
| CN1CCC(c2cccc(C(=O)N(C)C)n2)CC1 | 4.53 |
